Xi reactivation: activators of X-chromosome reactivation in mouse fibroblasts. XiGFP mouse fibroblasts, % GFP-positive cells imaging, 3 d; cells co-treated with 5-aza-dC sensitizer; scaled so ellipticine positive control = 100%. activation, % at 7.58 µM. hit rate 0.055% among 360,000. AID 743238;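 active = mean normalized replicate activation at least 10% and every replicate at or above 10%; inconclusive = only one of the two criteria met; inactive = mean below 10% and not all replicates reach 10%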
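System: 68-5-11 XiGFP fibroblast line | Buffer or medium: DMEM containing 5-aza-dC | Compound: Single point | Times: Compounds 3 days, fix/stain 15 min at room temperature | Benchmarks: Positive control ellipticine, 6 µM final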
Cneo AK release: causes C. neoformans cell lysis. lysis activity, % at 15 µM. adenylate kinase release luminescence, 4 h; normalised: neutral wells 0, clomiphene wells 100. hit rate 0.2% among 360,000;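 active = mean lysis activity across replicates of at least 80%, whatever share of replicates individually reach that level; inactive = mean lysis activity below 80%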
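Test system: log-phase Cryptococcus neoformans yeast cells. Input: 5 × 10^6 yeast cells/mL. Medium: fresh YPD growth medium. Doses: single dose. Incubation: static 4 h at 37 °C with compound, 1 h detection. Measured by: luminescent adenylate kinase detection reagent. Read-out: signal increase indicating cell lysis. Benchmarks: Clomiphene.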
C2C12 statin: protects C2C12 myotubes from simvastatin toxicity. ATP luminescence, 48 h; scaled: DMSO 0, geranylgeraniol control 100. rescue of ATP level, % at 7.49 µM. hit rate 0.78% among 330,000. AID 602340;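 active = mean ATP rescue above about 67%, or every replicate alone reaching that limit, limit read from the data, passing the limit was not always enough; inconclusive = no clear call, values can overlap the other calls; inactive = mean under the limit and some replicate under it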;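 note: myotubes were challenged with 10 µM simvastatin during compound exposure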
DENV2 CPE rescue: protects cells from dengue virus 2 cytopathic effect; DENV2-infected cells, cytopathic effect rescue, plate reader; CPE inhibition, % at 9.99 µM; hit rate 1.7% among 350,000; AID 651640; in the data active = CPE inhibition above about 20%, passing the limit was not always enough; inconclusive = no clear call, values can overlap the other calls; tested in BHK-21 cells
Large screens that a line does not name were inactive; ! = a repeat was not active. Only some compounds are listed: those with a hit (about 2.1% of all), similar ones and a draw of the others.

COc1ccc(CN(C)C[C@H]2Oc3ccc(NC(=O)Cn4cnnn4)cc3C(=O)N([C@@H](C)CO)C[C@H]2C)cc1	none
COc1ccc(C#Cc2ccc([C@H]3[C@@H](CO)N4CCCCN(C(=O)Nc5ccc(F)cc5)C[C@H]34)cc2)cc1	DENV2 CPE rescue 31 (no result: C2C12 statin)
CN1CCN(C(=O)C[C@@H]2CC[C@H]3[C@@H](COC[C@H](O)CN3C(=O)C3CCCC3)O2)CC1	DENV2 CPE rescue 76.1
CN1c2ccc(Br)cc2[C@H]2[C@H](CCN2S(=O)(=O)c2cccc(F)c2)[C@H]1CO	DENV2 CPE rescue 118
O=C(C[C@@H]1C[C@H]2c3cc(NC(=O)C4CCC4)ccc3O[C@H]2[C@H](CO)O1)NCc1ccccn1	none
CCCNC(=O)Nc1ccc2c(c1)OC[C@H](C)N(Cc1ccncc1)C[C@@H](C)[C@@H](OC)CN(C)C2=O	DENV2 CPE rescue 45.1
O=C(O)CNC(=O)/C(=C/c1cccc([N+](=O)[O-])c1)NC(=O)c1ccco1	none (no result: C2C12 statin)
C[C@@H]1CCCCO[C@H](CN(C)C(=O)Nc2ccc(C(F)(F)F)cc2)[C@@H](C)CN([C@H](C)CO)C(=O)c2cc(NC(=O)c3ccncc3)ccc2O1	DENV2 CPE rescue 21!
O=C(Nc1cccc(C(=O)O)c1)/C(=C\c1ccco1)NC(=O)c1ccccc1	DENV2 CPE rescue 50
COc1cccc(S(=O)(=O)Nc2ccc3c(c2)C(=O)N(C)C[C@@H](OC)[C@H](C)CN[C@H](C)CO3)c1	none
Cc1cc(C)cc(NC(=O)c2ccc(CSc3nnc(C)s3)cc2)c1	C2C12 statin 122.0 (no result: Xi reactivation, DENV2 CPE rescue)
CCCCn1c(CCc2ccccc2)nc2cc3[nH]c(=O)c(C(C)C)nc3cc21	C2C12 statin 118.6
COc1ccc(C(=O)N2CC=C(c3ccccc3)CC2)cc1S(=O)(=O)N1CCOCC1	C2C12 statin 82.5 (no result: Xi reactivation, DENV2 CPE rescue)
COc1ccc(NC(=O)Nc2ccc3c(c2)CC(=O)N([C@H](C)CO)C[C@@H](C)[C@H](CN(C)S(=O)(=O)c2cn(C)cn2)O3)cc1	DENV2 CPE rescue 75.0
CCC(=O)N1CC2(C1)[C@H](c1ccccc1)[C@@H](CO)N2C(=O)NC(C)C	DENV2 CPE rescue 29.1 (no result: Cneo AK release, C2C12 statin)
CC(C)NC(=O)N(C)C[C@H]1Oc2ccc(NC(=O)Cc3ccccc3)cc2C(=O)N([C@H](C)CO)C[C@@H]1C	DENV2 CPE rescue 52!
COc1ccccc1N(CC(=O)N1CCCC1)S(=O)(=O)c1ccc(C)cc1	DENV2 CPE rescue 54.4
CO[C@H]1CN(C)C(=O)c2ccc(NC(=O)Nc3ccccc3)cc2OC[C@@H](C)NC[C@@H]1C	none
Cc1noc(C)c1NC(=O)N(C)C[C@@H]1Oc2c(cccc2N(C)C)C(=O)N([C@H](C)CO)C[C@@H]1C	DENV2 CPE rescue 24
CN(C)CC(=O)Nc1ccc2c(c1)[C@H]1C[C@H](CC(=O)NCc3ccncc3)O[C@H](CO)[C@H]1O2	none
O=C1N[C@@H](Cc2ccccc2)COCn2nncc2CC[C@@H]1Cc1ccccc1	none (no result: C2C12 statin)
COCC(=O)Nc1ccc2c(c1)C(=O)N(C)C[C@@H](OC)[C@H](C)CN(Cc1cncnc1)[C@@H](C)CO2	DENV2 CPE rescue 20.9
COc1ccc(S(=O)(=O)Nc2ccc3c(c2)C(=O)N([C@H](C)CO)C[C@@H](C)[C@H](CN(C)S(=O)(=O)c2cccs2)OCCCC[C@H](C)O3)cc1	C2C12 statin 101.6
Cc1cn([C@H]2C[C@H](O)[C@@H](CNCc3ccc(C#CCCO)cc3)O2)c(=O)[nH]c1=O	none
O=C(C[C@H]1C[C@@H]2c3cc(NS(=O)(=O)c4ccc(F)cc4)ccc3O[C@@H]2[C@@H](CO)O1)NCC1CC1	none
CCCNC(=O)N1CC2(C1)[C@H](c1ccccc1)[C@@H](CO)N2Cc1ccccc1	none (no result: Cneo AK release, C2C12 statin)
COCCNC(=O)C[C@H]1CC[C@H]2[C@@H](COc3ccc(NC(=O)C4CCCC4)cc3C(=O)N2C)O1	none
COCC(=O)Nc1ccc2c(c1)[C@H]1C[C@H](CC(=O)NCc3ccccc3F)O[C@@H](CO)[C@H]1O2	none
O=C(CSc1ncccc1C(=O)O)c1ccccc1F	none (no result: Cneo AK release, C2C12 statin)
C[C@H](CO)N1C[C@H](C)[C@H](CN(C)C(=O)Nc2ccc(F)cc2)Oc2ccc(NC(=O)CCC(F)(F)F)cc2CC1=O	DENV2 CPE rescue 25.3
CCCNC(=O)N1CC2(CCN(Cc3ccccn3)CC2)c2c(n(C)c3cc(OC)ccc23)[C@H]1CO	none (no result: Cneo AK release, C2C12 statin)
NS(=O)(=O)c1ccc(CCNC(=O)C2CCCN2C(=O)c2cccs2)cc1 (stereo not given)	DENV2 CPE rescue 94.7
N#C[C@H]1[C@@H](c2ccc(-c3ccccc3F)cc2)[C@@H](CO)N1C(=O)C1CC1	none
CN1c2ccc(Br)cc2[C@H]2[C@H](CCN2S(=O)(=O)c2ccccc2)[C@H]1CO	none
Cc1ccccc1S(=O)(=O)N1CC(=O)N2[C@H](CO)[C@@H](c3ccc(C#Cc4ccccc4)cc3)[C@@H]2C1	DENV2 CPE rescue 29 (no result: Cneo AK release, C2C12 statin)
C/C=C/c1ccc([C@H]2[C@H](CO)N3CCCCN(C(=O)Nc4ccc(OC)cc4)C[C@@H]23)cc1	none (no result: C2C12 statin)
C[C@H](CO)N1C[C@H](C)[C@H](CN(C)C(=O)Nc2ccc(F)cc2)Oc2ncc(C#CCN(C)C)cc2C1=O	none
C[C@@H]1CN([C@@H](C)CO)C(=O)c2cc(NC(=O)CCC(F)(F)F)ccc2O[C@@H](C)CCCCO[C@H]1CN(C)C(=O)CCC(F)(F)F	none (no result: C2C12 statin)
COc1ccc(S(=O)(=O)Nc2ccc3c(c2)CC(=O)N([C@@H](C)CO)C[C@@H](C)[C@@H](CN(C)Cc2ccc(C(F)(F)F)cc2)O3)cc1	none
C[C@H]1CN([C@@H](C)CO)C(=O)c2c(c3ccccc3n2C)-c2ccccc2CO[C@H]1CN(C)C(=O)c1ccncc1	none
CC(C)(C)c1[nH]nc2c1C(c1ccoc1)C(C#N)=C(N)O2 (stereo not given)	C2C12 statin 91.8 (no result: Xi reactivation, DENV2 CPE rescue)
CCCNS(=O)(=O)c1ccc(CCC(=O)NCc2ccc3c(c2)OCO3)cc1	none (no result: Xi reactivation, C2C12 statin, DENV2 CPE rescue)
C[C@H](CO)N1C[C@H](C)[C@@H](CN(C)Cc2ccc(Oc3ccccc3)cc2)Oc2cc(Br)ccc2S1(=O)=O	DENV2 CPE rescue 25!
C[C@@H]1CN([C@@H](C)CO)C(=O)c2cc(C3=CCCCC3)cnc2O[C@H]1CN(C)C(=O)c1ccc2c(c1)OCO2	none
CCS(=O)(=O)Nc1ccc2c(c1)C(=O)N(C)C[C@@H](OC)[C@@H](C)CN(C(=O)COC)[C@@H](C)CO2	none
O=C(c1ccccc1)c1cccn1CC(=O)N1CCCCCC1	C2C12 statin 110 (no result: Xi reactivation, Cneo AK release, DENV2 CPE rescue)
CNC(=O)C[C@@H]1CC[C@H]2[C@@H](COC[C@H](O)CN2C(=O)Nc2cccc(OC)c2)O1	DENV2 CPE rescue 58
C[C@H]1CCCCO[C@H](CN(C)Cc2ccncc2)[C@@H](C)CN([C@@H](C)CO)C(=O)c2cc(N(C)C)ccc2O1	none
C[C@@H]1CN([C@@H](C)CO)C(=O)c2cc(NC(=O)Nc3ccc(F)cc3)ccc2O[C@H]1CN(C)Cc1ccccc1	none
CC=Cc1ccc2n(c1=O)C[C@@H]1[C@@H](CO)[C@H](C(=O)N3CCOCC3)[C@H]2N1CC1CCCC1 (mixture of isomers)	DENV2 CPE rescue 36.5
COc1cccc(CN(C)C(=O)[C@@H](Cc2ccccc2)NC(=O)[C@H]2O[C@@H](n3ccc(=O)[nH]c3=O)[C@H](O)[C@@H]2O)c1	DENV2 CPE rescue 22 (no result: Cneo AK release, C2C12 statin)
Cn1cc(/C=C/c2cc[n+](C)cc2)c2cc(Cl)ccc21	Xi reactivation 48.6
Fc1ccc(-c2csc(Nc3ccccn3)n2)cc1	C2C12 statin 154.1
